Several values for one entry are separate records, joined by “and”; a condition that tells them apart may be missing. Equal values may be shown once.
Tests used:
[1] = system: Calf thymus DNA; assay: Apparent DNA affinity constant; format: nucleic-acid assay; details: Bos taurus
In short: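 Apparent DNA affinity constant was measured by competition with ethidium bromide. Buffer was 20 mM Na2HPO4/NaH2PO4, 0.1 M NaCl, 1 mM EDTA, pH 7.4, with calf thymus DNA at 10 μg/mL. Values are given in 10^6 M⁻¹.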

[2] = system: L1210; assay: Ability to reduce the cell count to 50% in L1210 culture cells; format: functional; details: Mus musculus, read-out: ID50 (the source's name)
In short: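 L1210 cells in exponential growth in RPMI 1640 with 2 mM glutamine, penicillin/streptomycin and 10% FCS, 37 °C, 5% CO2. Drugs dissolved in distilled water were added to cells at 0.8 × 10^5 cells/mL for 48 h, then cells were counted. ID50 is the concentration halving cell proliferation versus controls, from regression of dose-response data; mean of two independent experiments.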

[3] = system: Mus musculus; assay: […] in C38 adenocarcinoma cell line when a dose of 25 mg/kg administered intravenously in mice; format: functional, MC-38; details: route intravenous
In short: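 C38 colon adenocarcinoma in hybrid BD F1 mice, 10 per test. A standard 3-mm³ tumour fragment was implanted sc. Drugs were given iv at the stated doses on D1 or on D2 + D9, following the Geran et al. NCI protocol.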

[4] = system: Mus musculus; assay: Antitumor activity against B16 melanoma cells at a dose of 2.5 mg/kg administered intraperitoneally to mice; format: functional; details: route intraperitoneal
In short: (§1)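 Hybrid BD F1 mice were inoculated ip at D0 with 0.5 mL of B16 melanoma homogenate (1 g tumor in 10 mL physiological serum). Drugs were given ip daily D1-9. Cisplatin 0.5 mg/kg was the positive control under the same schedule.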

[5] = system: Mus musculus; assay: Survivors at day D32 when a dose of 50 mg/kg administered intravenously to mice (C38 adenocarcinoma cell lines) when tested in 10 mice; format: functional; details: route intravenous
In short: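 Hybrid BDF1 mice, 10 per test, were implanted sc with a standard 3-mm³ fragment of C38 colon adenocarcinoma. Drug was given iv either on D1 alone or on D2 and D9. Animals were followed per NCI (Geran) protocol.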

[6] = system: Mus musculus; assay: Antitumor activity against B16 melanoma cells at a dose of 5 mg/kg administered intraperitoneally to mice; format: functional; details: route intraperitoneal; in short: as §1
[7] = system: Mus musculus; assay: Antitumor activity against P388 leukemia in mice at a dose of 2.5 mg/kg administered intraperitoneally for 5 days; format: functional; details: route intraperitoneal
In short: (§2)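 CDF1 hybrid male or female mice, 10 per group, were inoculated ip with 10^6 viable P388 cells on day 0. Drugs in distilled water were given ip (0.1 mL/10 g body weight) daily D1-5. Vehicle, 5-fluorouracil and BD 84 were given the same way. T/C = median survival day of treated / controls × 100; T/C > 128% was significant; cures counted at D60.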

[8] = system: Mus musculus; assay: Survivors at day 30 when a dose of 5 mg/kg administered to P388 leukemia infected when tested in 10 mice; format: functional
[9] = system: Mus musculus; assay: Antitumor activity against B16 melanoma cells at a dose of 1.25 mg/kg administered intraperitoneally to mice; format: functional; details: route intraperitoneal; in short: as §1
[10] = system: Mus musculus; assay: Antitumor activity against B16 melanoma cells at a dose of 10 mg/kg administered intraperitoneally to mice; format: functional; details: route intraperitoneal; in short: as §1
[11] = system: Mus musculus; assay: Weight change in g when a dose of 1.25 mg/kg administered intraperitoneally to B16 melanoma infected mice; format: functional; details: route intraperitoneal
In short: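 Hybrid BDF1 mice were inoculated ip at D0 with 0.5 mL of B16 melanoma homogenate (1 g tumor in 10 mL physiological serum). Drug was given ip daily on days 1-9, with cis-platinum 0.5 mg/kg as positive control on the same schedule.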

[12] = system: Mus musculus; assay: Antitumor activity against C38 adenocarcinoma cells at a dose of 50 mg/kg administered intravenously on D1 to mice; tumor volume at D38 (T/C); format: functional, MC-38; details: route intravenous
In short: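 Hybrid BD F1 mice, 10 per group, were implanted sc with a standard 3-mm3 C38 colon adenocarcinoma fragment. Drugs were given iv at the stated doses on D1 or on D2 + D9. Read-out was tumor size in treated versus control mice (T/C) at the day stated.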

[13] = system: Mus musculus; assay: Antitumor activity against P388 leukemia in mice at a dose of 5 mg/kg administered intraperitoneally for 5 days; format: functional; details: route intraperitoneal
In short: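 CDF1 hybrid male or female mice, 10 per group, were inoculated ip on day 0 with 10^6 viable P388 leukemia cells. Drug in distilled water was given ip (0.1 mL/10 g body weight) daily on days 1-5, with vehicle, 5-fluorouracil and BD 84 controls given the same way. T/C = median survival of treated/controls × 100; T/C > 128% counted as significant.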

[14] = system: Mus musculus; assay: Median survival day in P388 leukemia model when a dose of 10 mg/kg administered intraperitoneally; format: functional; details: route intraperitoneal
In short: (§3)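 P388 leukaemia in CDF1 hybrid mice, 10 per group. At D0, 10^6 viable cells were inoculated ip, followed by a single ip dose of drug in distilled water on D1. Weight change, median survival day, T/C (treated/control median survival × 100) and survivors at D30 were recorded. Controls were 20 mice.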

[15] = system: Mus musculus; assay: Antitumor activity against B16 melanoma cells at a dose of 30 mg/kg administered intraperitoneally to mice; format: functional; details: route intraperitoneal; in short: as §1
[16] = system: Mus musculus; assay: Antitumor activity against P388 leukemia in mice at a dose of 10 mg/kg administered intraperitoneally for 5 days; format: functional; details: route intraperitoneal; in short: as §2
[17] = system: Mus musculus; assay: Weight change in g when a dose of 10 mg/kg administered intraperitoneally to P388 leukemia model; format: functional; details: route intraperitoneal
In short: (§4)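 P388 model with a single ip dose. Mice (10 per group) were inoculated ip at D0 with 10^6 P388 cells and given one ip drug dose at D1. Body-weight change (g), median survival day, T/C and survivors at D30 were recorded.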

[18] = system: Mus musculus; assay: Weight change in g when a dose of 20 mg/kg administered intraperitoneally to P388 leukemia model; format: functional; details: route intraperitoneal; in short: as §4
[19] = system: Mus musculus; assay: Survivors at day 30 when a dose of 10 mg/kg to P388 leukemia model; 0/10; format: functional; in short: as §3
[20] = system: Mus musculus; assay: Weight change in g when a dose of 80 mg/kg administered intraperitoneally to P388 leukemia model; format: functional; details: route intraperitoneal
In short: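 P388 leukemia cells (10^6 viable) inoculated ip on day 0 into CDF1 hybrid male or female mice, 10 per test group. Drug dissolved in distilled water and given as a single ip dose on day 1. Body weight change (g) recorded for each dose group, alongside median survival day, T/C and survivors at D30, against vehicle controls (20 mice).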

[21] = system: Mus musculus; assay: Survivors at day 60 when a dose of 2.5 mg/kg to B16 melanoma infected mice; 0/10; format: functional
[22] = system: Mus musculus; assay: Median survival day in P388 leukemia model when a dose of 20 mg/kg administered intraperitoneally; format: functional; details: route intraperitoneal; in short: as §3
[23] = system: Mus musculus; assay: Antitumor activity against P388 cells at a dose of 40 mg/kg administered intraperitoneally to P388 leukemia model; format: functional; details: route intraperitoneal
In short: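 Mice were inoculated ip with 10^6 P388 leukemia cells at D0, then given a single ip drug dose on D1. Weight change was recorded. T/C % = median survival day of treated / controls × 100; survivors counted at D30; 10 mice per dose group, 20 controls.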

[24] = system: Mus musculus; assay: Survivors at day 30 when a dose of 5 mg/kg to P388 leukemia model; 0/10; format: functional
[25] = system: Mus musculus; assay: Survivors at day 60 when a dose of 1.25 mg/kg to B16 melanoma infected mice; 0/10

SMILES: Cc1cnc(NCCCN(C)C)c2c3cc(O)ccc3n(C)c12
- K aff [1]: 270000 M⁻¹
- IC50 [2]: 10 nM
- Median tumoral volume [3]: 0 cm*3
- T/C [4]: 134%
- Survivors [5]: 10
- T/C [6]: 206%
- T/C [7]: 184%
- Survivors [8]: 0
- T/C [9]: 123%
- T/C [10]: 48%
- Weight change [11]: 1 g
- Tumor volume [12]: 30%
- T/C [13]: 236%

SMILES: CCN(CC)CCCNc1[nH]cc(C)c2nc3ccc(O)cc3c1-2
- K aff [1]: 200000 M⁻¹
- IC50 [2]: 60 nM
- Median survival day [14]: 15.1
- T/C [4]: 124%
- T/C [15]: 33%
- T/C [16]: 185%
- T/C [6]: 174%
- Weight change [17]: 1.2 g
- Weight change [18]: 0.2 g
- T/C [7]: 162%
- Survivors [19]: 0
- T/C [10]: 205%
- Weight change [20]: -1.7 g
- T/C [13]: 170%
- Survivors [21]: 0
- Median survival day [22]: 16.25

SMILES: CCN(CC)CCCNc1ncc(C)c2c1c1cc(O)ccc1n2C
- K aff [1]: 240000 M⁻¹
- IC50 [2]: 30 nM
- Median survival day [14]: 17.8
- T/C [23]: 202%
- T/C ([4]; 2.5 mg/kg): 145% and 170%
- T/C [16]: 205%
- Weight change [17]: -0.6 g
- Weight change [18]: -1.2 g
- T/C [7]: 149%
- Survivors [19]: 0
- Survivors [24]: 0
- T/C [9]: 133%
- T/C [10]: 79%
- Weight change ([20]; dose 20 mg/kg, in the assay text read “20 mg/kg” for “80 mg/kg”): -1.2 g
- Weight change [11]: -2.5 g
- T/C [13]: 166%
- Median survival day [22]: 20.8
- Survivors [25]: 0
